Measured values as given in ChEMBL document CHEMBL1671813, “Discovery of potent competitive antagonists and positive modulators of the P2X2 receptor” (J Med Chem, 2011).
The source made the active and inactive calls. The calls are words filed in the database; no cut-off is given here.

Assays:
P2Y purinoceptor 4 = P2Y purinoceptor 4 (Homo sapiens, UniProt P51582); experiment: Antagonist activity against human P2Y4 receptor expressed in 1321N1 astrocytoma cells by calcium mobilization assay; assay type: functional, cell-based
Procedure, shortened: (§1)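 Astrocytoma cell lines stably transfected with human P2Y2, human P2Y4 or rat P2Y6 receptor. Inhibition of receptor-mediated intracellular calcium mobilization was measured.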

[1] = target: P2Y purinoceptor 6 (Rattus norvegicus) (UniProt Q63371); experiment: Antagonist activity against rat P2Y6 receptor expressed in 1321N1 astrocytoma cells by calcium mobilization assay
P2X purinoceptor 2 [2] = target: T1, P2X purinoceptor 2 (Rattus norvegicus, UniProt P49653); experiment: Antagonist activity against rat P2X2 receptor expressed in Xenopus laevis oocyte assessed as inhibition of ATP-induced inward current by two-electrode voltage-clamp electrophysiology
T1 sequence (P49653 whole entry): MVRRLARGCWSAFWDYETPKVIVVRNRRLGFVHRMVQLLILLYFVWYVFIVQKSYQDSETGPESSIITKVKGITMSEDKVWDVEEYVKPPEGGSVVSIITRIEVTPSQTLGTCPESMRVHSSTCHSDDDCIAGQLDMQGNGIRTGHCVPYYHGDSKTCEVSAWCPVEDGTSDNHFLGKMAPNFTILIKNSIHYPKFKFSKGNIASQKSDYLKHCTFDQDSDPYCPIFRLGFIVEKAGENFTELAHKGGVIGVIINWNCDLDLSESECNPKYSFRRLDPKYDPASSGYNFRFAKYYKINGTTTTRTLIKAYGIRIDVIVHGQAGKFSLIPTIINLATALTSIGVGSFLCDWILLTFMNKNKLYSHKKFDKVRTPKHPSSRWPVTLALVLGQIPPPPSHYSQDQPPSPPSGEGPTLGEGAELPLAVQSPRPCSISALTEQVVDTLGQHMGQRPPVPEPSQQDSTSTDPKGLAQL

P2Y purinoceptor 2 = P2Y purinoceptor 2 (Homo sapiens, UniProt P41231); experiment: Antagonist activity against human P2Y2 receptor expressed in 1321N1 astrocytoma cells by calcium mobilization assay; assay type: functional, cell-based; procedure, shortened: as §1
P2Y purinoceptor 12 = P2Y purinoceptor 12 (Homo sapiens, UniProt Q9H244); experiment: Displacement of [3H]PSB0413 from human platelet P2Y12 receptor
P2X purinoceptor 4 = target: T2, P2X purinoceptor 4 (Rattus norvegicus, UniProt P51577); experiment: Antagonist activity against rat P2X4 receptor expressed in Xenopus laevis oocyte assessed as inhibition of ATP-induced inward current by two-electrode voltage-clamp electrophysiology
T2 sequence (P51577 whole entry): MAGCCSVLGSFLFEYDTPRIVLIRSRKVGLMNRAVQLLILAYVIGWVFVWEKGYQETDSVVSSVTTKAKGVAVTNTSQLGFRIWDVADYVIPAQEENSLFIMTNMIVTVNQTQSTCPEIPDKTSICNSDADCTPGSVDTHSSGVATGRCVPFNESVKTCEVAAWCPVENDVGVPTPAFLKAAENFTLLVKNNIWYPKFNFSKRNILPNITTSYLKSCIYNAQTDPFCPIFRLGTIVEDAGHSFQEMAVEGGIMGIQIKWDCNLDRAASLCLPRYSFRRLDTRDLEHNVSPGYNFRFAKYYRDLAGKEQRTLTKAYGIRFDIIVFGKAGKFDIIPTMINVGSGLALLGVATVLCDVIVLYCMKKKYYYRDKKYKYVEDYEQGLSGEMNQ

[3] = target: T3, P2X purinoceptor 2 (Rattus norvegicus) (UniProt P49653); experiment: Antagonist activity against rat P2X2 receptor expressed in Xenopus laevis oocyte assessed as potentiation of ATP-induced inward current at 100 nM by two-electrode voltage-clamp electrophysiology
T3 sequence (whole entry): T1 sequence (P49653 whole entry)

[4] = target: T3, P2X purinoceptor 2 (Rattus norvegicus); experiment: Antagonist activity against rat P2X2 receptor expressed in Xenopus laevis oocyte assessed as maximum current amplitude by two-electrode voltage-clamp electrophysiology; assay type: functional
Procedure, shortened: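 Rat P2X2-expressing oocytes were voltage-clamped in Mg-ORi. Test compound at 100 nM was coapplied with 10 μM ATP. Current amplitude was expressed as a percentage of the current elicited by ATP alone (set at 100%).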

P2X purinoceptor 2 [5] = target: T1, P2X purinoceptor 2; experiment: Positive modulator activity against rat P2X2 receptor expressed in Xenopus laevis oocyte assessed as maximum ATP-induced inward current by two-electrode voltage-clamp electrophysiology in presence of 10 uM ATP
P2X purinoceptor 2 [6] = target: T1, P2X purinoceptor 2; experiment: Antagonist activity against rat P2X2 receptor expressed in Xenopus laevis oocyte assessed as inhibition of […] inward current by two-electrode voltage-clamp electrophysiology; assay type: functional
Procedure, shortened: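 Rat P2X2 or P2X4 cRNA was injected into collagenase-defolliculated Xenopus oocytes, which were kept at 19°C in ORi. Two-electrode voltage clamp was run 2-3 days later with perfusion in calcium-free Mg-ORi. 10 μM ATP was applied until steady-state current, then coapplied with incrementally larger test concentrations, with ATP-alone washout between. Inhibition was taken from the stationary current ratio, and IC50 from a Hill fit to pooled data.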

[7] = Selectivity ratio of IC50 for rat P2X2 receptor to IC50 for rat P2X3 receptor
P2X purinoceptor 7 = target: T4, P2X purinoceptor 7 (Rattus norvegicus, UniProt Q64663); experiment: Antagonist activity against rat P2X7 receptor expressed in Xenopus laevis oocyte assessed as inhibition of […] inward current by two-electrode voltage-clamp electrophysiology; assay type: functional
T4 sequence (Q64663 whole entry): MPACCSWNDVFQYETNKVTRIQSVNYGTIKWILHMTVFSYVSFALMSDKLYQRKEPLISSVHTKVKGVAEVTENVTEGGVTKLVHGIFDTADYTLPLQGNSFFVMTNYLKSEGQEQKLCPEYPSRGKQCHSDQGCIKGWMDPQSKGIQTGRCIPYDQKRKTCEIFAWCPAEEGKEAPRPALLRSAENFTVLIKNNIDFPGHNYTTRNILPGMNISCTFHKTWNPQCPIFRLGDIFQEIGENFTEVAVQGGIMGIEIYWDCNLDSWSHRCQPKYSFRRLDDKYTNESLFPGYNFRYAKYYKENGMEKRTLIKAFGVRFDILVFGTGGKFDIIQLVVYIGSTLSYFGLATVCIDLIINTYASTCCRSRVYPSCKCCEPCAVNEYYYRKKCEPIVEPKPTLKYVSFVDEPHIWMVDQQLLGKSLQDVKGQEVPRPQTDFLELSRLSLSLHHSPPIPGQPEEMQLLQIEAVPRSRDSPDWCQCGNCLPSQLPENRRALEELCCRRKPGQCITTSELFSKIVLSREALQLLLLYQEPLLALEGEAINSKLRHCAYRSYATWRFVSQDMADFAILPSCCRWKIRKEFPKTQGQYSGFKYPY

P2X purinoceptor 3 = target: T5, P2X purinoceptor 3 (Rattus norvegicus, UniProt P49654); experiment: Antagonist activity against rat P2X3 receptor expressed in Xenopus laevis oocyte assessed as inhibition of alpha, beta-meATP-induced inward current by two-electrode voltage-clamp electrophysiology; assay type: functional
T5 sequence (P49654 whole entry): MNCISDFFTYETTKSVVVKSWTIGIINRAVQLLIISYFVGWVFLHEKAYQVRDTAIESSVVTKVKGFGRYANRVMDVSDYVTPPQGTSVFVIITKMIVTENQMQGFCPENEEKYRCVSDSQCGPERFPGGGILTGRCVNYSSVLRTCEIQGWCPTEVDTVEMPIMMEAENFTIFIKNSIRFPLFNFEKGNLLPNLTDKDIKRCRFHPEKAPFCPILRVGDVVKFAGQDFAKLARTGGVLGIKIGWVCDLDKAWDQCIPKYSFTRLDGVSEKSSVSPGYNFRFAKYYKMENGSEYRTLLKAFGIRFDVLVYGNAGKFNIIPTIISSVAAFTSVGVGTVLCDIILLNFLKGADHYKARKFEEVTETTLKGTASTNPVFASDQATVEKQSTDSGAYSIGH

[8] = Selectivity ratio of IC50 for rat P2X2 receptor to IC50 for rat P2X4 receptor
P2X2/P2X3 receptor = target: T6, P2X2/P2X3 receptor (Rattus norvegicus, UniProt P49653+P49654); experiment: Antagonist activity against rat P2X2/3 receptor expressed in Xenopus laevis oocyte assessed as inhibition of alpha, beta-meATP-induced inward current by two-electrode voltage-clamp electrophysiology; assay type: functional
T6 sequence (P49653 whole entry): T1 sequence (P49653 whole entry)
T6 sequence (P49654 whole entry): T5 sequence (P49654 whole entry)
Procedure, shortened: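 Heteromer formed by injecting rP2X2 and rP2X3 cRNA at 1:2 (w/w). Agonist 1 μM α,β-meATP, applied repeatedly to keep homomeric P2X3 desensitized. Same steady-state coapplication protocol in Ca-free Mg-ORi. IC50 from a Hill fit to pooled data from 5-7 experiments.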

[9] = Selectivity ratio of IC50 for rat P2X2 receptor to IC50 for rat P2X1 receptor
[10] = Selectivity ratio of IC50 for rat P2X2 receptor to IC50 for rat P2X7 receptor
P2X purinoceptor 1 = target: T7, P2X purinoceptor 1 (Rattus norvegicus, UniProt P47824); experiment: Antagonist activity against rat P2X1 receptor expressed in Xenopus laevis oocyte assessed as inhibition of alpha, beta-meATP-induced inward current by two-electrode voltage-clamp electrophysiology; assay type: functional
T7 sequence (P47824 whole entry): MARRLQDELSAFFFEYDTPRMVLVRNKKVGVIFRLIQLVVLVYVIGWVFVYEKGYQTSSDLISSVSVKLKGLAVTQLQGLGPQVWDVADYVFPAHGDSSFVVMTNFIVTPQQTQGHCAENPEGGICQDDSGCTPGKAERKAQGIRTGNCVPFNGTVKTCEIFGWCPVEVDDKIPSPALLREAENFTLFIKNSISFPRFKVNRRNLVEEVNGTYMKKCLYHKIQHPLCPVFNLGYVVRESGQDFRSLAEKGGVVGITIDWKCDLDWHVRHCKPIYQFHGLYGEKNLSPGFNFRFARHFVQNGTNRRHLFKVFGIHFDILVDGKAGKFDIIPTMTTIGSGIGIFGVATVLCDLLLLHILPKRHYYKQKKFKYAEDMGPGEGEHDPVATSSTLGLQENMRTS

[11] = Selectivity ratio of IC50 for rat P2X2 receptor to IC50 for rat P2X2/3 receptor

Sequence of P2Y purinoceptor 2 (P41231 whole entry): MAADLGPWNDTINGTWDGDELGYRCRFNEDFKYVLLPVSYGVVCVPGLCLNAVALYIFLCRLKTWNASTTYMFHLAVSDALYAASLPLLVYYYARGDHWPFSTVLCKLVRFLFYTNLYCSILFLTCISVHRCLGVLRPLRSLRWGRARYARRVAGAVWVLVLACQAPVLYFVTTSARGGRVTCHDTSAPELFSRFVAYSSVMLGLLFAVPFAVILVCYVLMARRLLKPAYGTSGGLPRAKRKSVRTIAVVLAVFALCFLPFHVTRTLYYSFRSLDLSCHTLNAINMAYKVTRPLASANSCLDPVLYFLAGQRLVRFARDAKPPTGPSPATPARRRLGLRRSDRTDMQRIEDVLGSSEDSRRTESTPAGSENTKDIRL
Sequence of P2Y purinoceptor 4 (P51582 whole entry): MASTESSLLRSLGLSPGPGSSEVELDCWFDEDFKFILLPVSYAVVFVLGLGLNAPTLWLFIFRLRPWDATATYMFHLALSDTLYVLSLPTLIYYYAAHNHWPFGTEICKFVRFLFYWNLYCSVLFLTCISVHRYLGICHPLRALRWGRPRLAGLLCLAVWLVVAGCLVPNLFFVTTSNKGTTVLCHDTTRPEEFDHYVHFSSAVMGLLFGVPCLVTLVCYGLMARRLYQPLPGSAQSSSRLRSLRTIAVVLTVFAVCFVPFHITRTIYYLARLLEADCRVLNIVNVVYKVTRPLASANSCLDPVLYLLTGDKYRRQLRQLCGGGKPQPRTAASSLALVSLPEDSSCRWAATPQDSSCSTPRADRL
Sequence of P2Y purinoceptor 12 (Q9H244 whole entry): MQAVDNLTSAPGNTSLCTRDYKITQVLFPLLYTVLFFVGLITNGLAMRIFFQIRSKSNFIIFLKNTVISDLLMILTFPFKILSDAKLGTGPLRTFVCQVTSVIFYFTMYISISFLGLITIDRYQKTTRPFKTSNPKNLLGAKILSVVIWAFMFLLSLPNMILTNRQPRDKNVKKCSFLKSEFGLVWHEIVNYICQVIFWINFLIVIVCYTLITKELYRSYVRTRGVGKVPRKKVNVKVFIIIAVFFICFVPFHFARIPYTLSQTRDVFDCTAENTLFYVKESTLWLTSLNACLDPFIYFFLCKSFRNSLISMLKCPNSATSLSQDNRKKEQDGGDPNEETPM

SMILES | IC50 (P2Y purinoceptor 4) | IC50 [1] | IC50 (P2X purinoceptor 2 [2]) | IC50 (P2Y purinoceptor 2) | Ki (P2Y purinoceptor 12) | IC50 (P2X purinoceptor 4) | IC50 (P2X purinoceptor 2 [6]) | also measured
COc1cccc(Nc2cc(S(=O)(=O)O)c(N)c3c2C(=O)c2ccccc2C3=O)c1 | 10 µM | > 10 µM | 0.623 µM | 10 µM | 10 µM | > 10 µM | – | –
Nc1c(S(=O)(=O)O)cc(Nc2cccc(Oc3ccccc3)c2)c2c1C(=O)c1ccccc1C2=O | – | 4.56 µM | – | 10 µM | – | – | – | potentiation % [3]: 132%; Activity [4]: Active; EC50 (P2X purinoceptor 2 [5]): 0.489 µM
Nc1ncnc2c1ncn2[C@@H]1O[C@H](COP(=O)(O)OP(=O)(O)OP(=O)(O)O)[C@H]2OC3(O[C@H]21)C([N+](=O)[O-])=CC(=[N+]([O-])[O-])C=C3[N+](=O)[O-] (stereo partly drawn) [TNP-ATP SODIUM] | – | – | 4 µM | – | – | – | 39.8 µM | –
Nc1c(S(=O)(=O)O)cc(Nc2cccc(Cc3ccccc3)c2)c2c1C(=O)c1ccccc1C2=O | > 10 µM | > 10 µM | – | > 10 µM | – | – | – | potentiation % [3]: 120%
Nc1c(S(=O)(=O)O)cc(Nc2ccc(S(=O)(=O)O)c(Nc3nc(Cl)nc(Cl)n3)c2)c2c1C(=O)c1ccccc1C2=O | > 10 µM | > 10 µM | 0.079 µM | 10 µM | – | > 10 µM | – | IC50 [7]: 0.0053 µM; IC50 (P2X purinoceptor 7): > 10 µM; IC50 (P2X purinoceptor 3): 0.494 µM; IC50 [8]: > 0.12 µM; IC50 (P2X2/P2X3 receptor): 1.04 µM; IC50 [9]: 0.0062 µM; IC50 [10]: > 0.12 µM; IC50 (P2X purinoceptor 1): 0.422 µM; IC50 [11]: 0.0132 µM
Nc1c(S(=O)(=O)O)cc(Nc2ccc(Nc3nc(Cl)nc(Nc4cccc(S(=O)(=O)O)c4)n3)c(S(=O)(=O)O)c2)c2c1C(=O)c1ccccc1C2=O [RB 2] | – | 4.34 µM | 4 µM | – | 0.68 µM | – | 39.8 µM | –
Cc1cc(/N=N/c2ccc(S(=O)(=O)O)cc2S(=O)(=O)O)c(COP(=O)(O)O)c(C=O)c1O | – | – | 4 µM | – | – | – | 39.8 µM | –
Cc1cccc(Nc2cc(S(=O)(=O)O)c(N)c3c2C(=O)c2ccccc2C3=O)c1 | > 10 µM | 3.92 µM | 0.8 µM | 10 µM | 10 µM | > 10 µM | – | –
